Measured values taken from ChEMBL document CHEMBL4002589, “Tri- and Tetrasubstituted Pyridinylimidazoles as Covalent Inhibitors of c-Jun N-Terminal Kinase 3” (J Med Chem, 2017).
The source made the active and inactive calls. The calls are words filed in the database; no cut-off is given here.

How the values were obtained:
[1] = target: T1, Serine/threonine-protein kinase TAO2 (Homo sapiens) (UniProt Q9UL54); assay: Inhibition of TAOK2 (unknown origin) assessed as residual activity at 1 uM relative to control
T1 sequence (whole entry): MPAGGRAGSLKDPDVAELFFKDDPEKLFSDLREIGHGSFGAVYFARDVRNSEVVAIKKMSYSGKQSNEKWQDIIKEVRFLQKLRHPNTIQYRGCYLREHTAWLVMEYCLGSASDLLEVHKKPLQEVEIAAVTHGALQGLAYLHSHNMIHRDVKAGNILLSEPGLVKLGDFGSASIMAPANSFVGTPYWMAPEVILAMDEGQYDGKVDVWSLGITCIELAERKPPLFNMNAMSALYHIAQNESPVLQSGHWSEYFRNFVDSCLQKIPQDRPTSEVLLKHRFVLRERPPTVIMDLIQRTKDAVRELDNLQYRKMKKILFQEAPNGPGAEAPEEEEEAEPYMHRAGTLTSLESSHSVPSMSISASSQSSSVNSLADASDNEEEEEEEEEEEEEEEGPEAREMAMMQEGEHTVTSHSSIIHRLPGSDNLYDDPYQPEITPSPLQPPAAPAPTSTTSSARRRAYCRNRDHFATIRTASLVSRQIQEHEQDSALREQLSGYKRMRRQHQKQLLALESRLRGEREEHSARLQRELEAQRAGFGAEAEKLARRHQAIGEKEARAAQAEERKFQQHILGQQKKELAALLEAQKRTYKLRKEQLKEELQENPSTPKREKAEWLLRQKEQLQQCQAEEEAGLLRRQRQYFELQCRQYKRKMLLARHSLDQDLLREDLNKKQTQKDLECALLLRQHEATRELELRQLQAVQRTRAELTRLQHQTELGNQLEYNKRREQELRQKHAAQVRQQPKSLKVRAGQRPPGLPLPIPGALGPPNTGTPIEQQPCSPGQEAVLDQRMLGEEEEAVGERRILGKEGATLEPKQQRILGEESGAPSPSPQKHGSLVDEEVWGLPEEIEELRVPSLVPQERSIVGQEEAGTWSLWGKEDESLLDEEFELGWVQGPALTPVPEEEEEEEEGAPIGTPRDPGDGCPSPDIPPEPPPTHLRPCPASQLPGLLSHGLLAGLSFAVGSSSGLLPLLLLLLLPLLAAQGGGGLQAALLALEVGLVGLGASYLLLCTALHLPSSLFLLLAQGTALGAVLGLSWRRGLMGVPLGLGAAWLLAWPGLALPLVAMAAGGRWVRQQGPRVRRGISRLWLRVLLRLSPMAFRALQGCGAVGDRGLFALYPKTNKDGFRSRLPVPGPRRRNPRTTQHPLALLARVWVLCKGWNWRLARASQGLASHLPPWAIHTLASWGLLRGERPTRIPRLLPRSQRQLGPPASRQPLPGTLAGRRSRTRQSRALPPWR
Summary of the method: (§1)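 Each inhibitor is tested at a single concentration, 1 µM or 0.5 µM depending on the compound. Results are reported as residual kinase activity.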

[2] = Drug metabolism in human liver microsomes at 100 uM preincubated with NADPH regenerating system for 5 mins followed by addition of liver microsomes measured after 190 mins by LC-MS analysis; assay type: ADME, microsome; details: read-out: Drug metabolism
[3] = target: Casein kinase I isoform delta (Homo sapiens) (UniProt P48730); assay: Inhibition of CK1 delta (unknown origin) assessed as residual activity at 1 uM relative to control; summary of the method: as §1
[4] = test system: Mitogen-activated protein kinase 10 (Homo sapiens), P53779 [C154A]; assay: Covalent binding affinity to JNK3 C154A mutant (unknown origin) at 5 molar excess after 1 hr by LC-muESI-QTOF mass spectrometry
Summary of the method: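 Intact-protein mass spectrometry with a JNK3 mutant carrying Cys-154→Ala. Inhibitor is incubated with the protein. Unbound and reversibly bound ligand are removed by chromatography and by a high declustering potential before ionization. The protein is then analysed by LC-µESI-QTOF to look for a mass shift from a covalent adduct.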

Sequence of Casein kinase I isoform delta (Homo sapiens) (P48730 whole entry, looked up, canonical isoform): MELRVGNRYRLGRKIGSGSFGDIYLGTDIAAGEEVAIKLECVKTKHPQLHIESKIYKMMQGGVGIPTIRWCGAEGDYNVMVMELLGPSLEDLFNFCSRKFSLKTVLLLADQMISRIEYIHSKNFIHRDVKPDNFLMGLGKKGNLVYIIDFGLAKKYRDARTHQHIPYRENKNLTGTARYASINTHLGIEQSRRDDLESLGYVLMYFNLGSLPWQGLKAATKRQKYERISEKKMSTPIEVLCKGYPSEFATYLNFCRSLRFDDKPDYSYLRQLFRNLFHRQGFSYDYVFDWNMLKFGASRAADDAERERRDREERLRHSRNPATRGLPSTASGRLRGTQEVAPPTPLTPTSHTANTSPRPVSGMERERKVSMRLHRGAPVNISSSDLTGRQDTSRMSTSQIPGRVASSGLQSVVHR
Sequence of Mitogen-activated protein kinase 10 (Homo sapiens), P53779 [C154A] (P53779 whole entry C154A): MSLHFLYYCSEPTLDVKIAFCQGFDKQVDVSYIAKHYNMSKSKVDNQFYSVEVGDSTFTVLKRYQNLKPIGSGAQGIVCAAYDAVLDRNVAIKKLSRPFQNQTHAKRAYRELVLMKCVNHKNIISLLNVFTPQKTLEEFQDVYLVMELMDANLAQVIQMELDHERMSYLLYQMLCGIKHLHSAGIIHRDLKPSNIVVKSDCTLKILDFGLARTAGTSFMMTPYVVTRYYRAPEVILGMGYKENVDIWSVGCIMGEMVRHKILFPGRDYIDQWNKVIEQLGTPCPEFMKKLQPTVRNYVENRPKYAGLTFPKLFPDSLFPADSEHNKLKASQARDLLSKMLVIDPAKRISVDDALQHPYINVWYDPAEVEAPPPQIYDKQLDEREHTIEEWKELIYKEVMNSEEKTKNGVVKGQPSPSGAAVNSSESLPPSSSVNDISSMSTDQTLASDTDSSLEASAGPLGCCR

C=CC(=O)Nc1cccc(C(=O)Nc2ccc(Nc3cc(-c4[nH]c(SC)nc4C)ccn3)cc2)c1
Activity [1]: 10 to 29%
metabolised at 190 min, 100 µM [2]: 31%
Activity [3]: 10 to 29%
Activity [4]: inactive
